Measured values reported in ChEMBL document CHEMBL5674876, “Epigenetic Activation of Pro-angiogenic Signaling Pathways in Human Endothelial Progenitors Increases Vasculogenesis” (Stem Cell Reports, 2017).
Calls of active or inactive are those of the source.

Experiments:
[1] = system: HUVEC; experiment: Effect on pro-angiogenic property in human umbilical cord derived endothelial colony forming cells assessed as cell migration treated for 10 hrs measured by crystal violet staining analysis based gap closure assay; assay type: functional; conditions: dose 2.5-20 nM
[2] = system: HUVEC; experiment: Effect on pro-angiogenic property in human umbilical cord derived endothelial colony forming cells assessed as formation of capillary network on matrigel at 2.5 to 500 nM; assay type: functional, cell-based; conditions: dose 2.5-500 nM
In short: (§1)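 Drug- or vehicle-pretreated ECFCs seeded at 5,000 cells/well on phenol-red-free growth-factor-reduced Matrigel in duplicate; after 24 hr stained with 5 μg/mL calcein 5 min at 37°C, imaged at 2.5×. Total tube length expressed as percentage of vehicle control ±SEM, three independent experiments.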

[3] = system: HUVEC; experiment: Effect on pro-angiogenic property in human umbilical cord derived endothelial colony forming cells assessed as increase in DLL1 level by qRT-PCR analysis; assay type: functional, cell-based
[4] = system: HUVEC; experiment: Effect on pro-angiogenic property in human umbilical cord derived endothelial colony forming cells assessed as increase in SHH level by qRT-PCR analysis; assay type: functional, cell-based
[5] = system: HUVEC; experiment: Effect on pro-angiogenic property in human umbilical cord derived endothelial colony forming cells assessed as cell migration treated at 330 nM for 10 hrs measured by crystal violet staining analysis based gap closure assay; assay type: functional
[6] = system: HUVEC; experiment: Effect on pro-angiogenic property in human umbilical cord derived endothelial colony forming cells assessed as formation of capillary network on matrigel at 330 nM; assay type: functional, cell-based; in short: as §1

Measured: Activity

Cc1[nH]c2ccccc2c1CCNCc1ccc(/C=C/C(=O)NO)cc1
active: [1] Dose-Dependent Effect | [2] Dose-Dependent Effect | [3] | [4]

CC(/C=C/C(=O)NO)=C\[C@@H](C)C(=O)c1ccc(N(C)C)cc1
active: [5] | [6]
